pIC50: −log10 of the molar value.
How the values were obtained:
[1] = biological target: T1, Protein FosB (Homo sapiens, UniProt P53539); experiment: (§1) Inhibition of recombinant Hi6-tagged deltaFOSB (unknown origin) expressed in insect cells interaction with TAMRA labeled 5'-GTCGGTGACTCAAAACA-3' AP1 oligonucleotide measured after 15 mins by fluorescence polarization assay; details: for pIC50: read-out: IC50
T1 sequence (P53539 whole entry): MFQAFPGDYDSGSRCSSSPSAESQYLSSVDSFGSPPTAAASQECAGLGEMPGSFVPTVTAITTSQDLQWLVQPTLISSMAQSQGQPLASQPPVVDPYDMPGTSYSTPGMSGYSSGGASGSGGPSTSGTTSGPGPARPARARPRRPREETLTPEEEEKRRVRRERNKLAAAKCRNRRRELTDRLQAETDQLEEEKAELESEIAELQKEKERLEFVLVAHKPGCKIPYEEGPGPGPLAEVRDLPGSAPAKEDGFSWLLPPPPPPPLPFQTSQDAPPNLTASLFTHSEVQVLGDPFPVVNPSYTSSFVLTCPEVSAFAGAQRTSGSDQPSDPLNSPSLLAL
Method in brief: (§2)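 ΔFosB homodimer, 320 nM (as monomers). Compound serially diluted, 10 concentrations over 0–200 μM in quadruplicate. Compound premixed 5 min with 25 nM TAMRA-cdk5 AP-1 19-mer duplex in 20 mM HEPES pH 7.5, 50 mM NaCl, then protein added for 15 min. FP read at ex 530/540, em 590 nm. Compound-plus-oligo wells without protein serve as the interference control. Four-parameter fit; IC50 is mean ± SD of two independent days.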

[2] = biological target: T2, Protein FosB (Homo sapiens) (UniProt P53539); experiment: as §1; method in brief: as §2
T2 sequence (whole entry): T1 sequence (P53539 whole entry)

[3] = biological target: Protein fosB/Transcription factor jun-D (Homo sapiens) (UniProt P53539+P17535); experiment: (§3) Inhibition of recombinant Hi6-tagged deltaFOSB (unknown origin)/His6-tagged JUND (unknown origin) expressed in insect cells interaction with TAMRA labeled 5'-GTCGGTGACTCAAAACA-3' AP1 oligonucleotide measured after 15 mins by fluorescence polarization assay
Method in brief: (§4)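 ΔFosB/JunD heterodimer, 280 nM (as monomers). Compound serially diluted, 10 concentrations over 0–200 μM in quadruplicate. Compound premixed 5 min with 25 nM TAMRA-cdk5 AP-1 19-mer duplex in 20 mM HEPES pH 7.5, 150 mM NaCl, then protein added for 15 min. FP read at ex 530/540, em 590 nm. Wells of compound with oligo and no protein check for DNA interference. IC50 from a four-parameter fit, mean ± SD of two independent days.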

[4] = biological target: T3, Protein fosB/Transcription factor jun-D (Homo sapiens, UniProt P17535+P53539); experiment: as §3; method in brief: as §4
T3 sequence (P53539 whole entry): T1 sequence (P53539 whole entry)
T3 sequence (P17535 whole entry): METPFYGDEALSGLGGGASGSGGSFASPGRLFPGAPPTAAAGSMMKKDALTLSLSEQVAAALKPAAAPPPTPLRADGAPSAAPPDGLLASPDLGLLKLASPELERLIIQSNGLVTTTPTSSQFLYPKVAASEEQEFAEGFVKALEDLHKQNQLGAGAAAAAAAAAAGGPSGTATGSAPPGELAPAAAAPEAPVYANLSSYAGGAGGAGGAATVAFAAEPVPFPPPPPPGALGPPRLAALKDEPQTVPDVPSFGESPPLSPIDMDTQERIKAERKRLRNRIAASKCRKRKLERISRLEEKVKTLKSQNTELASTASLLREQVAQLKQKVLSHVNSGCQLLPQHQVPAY

[5] = biological target: T4, Protein fosB/Transcription factor jun-D (Homo sapiens, UniProt P53539+P17535); experiment: as §3; method in brief: as §4
T4 sequence (P53539 whole entry): T1 sequence (P53539 whole entry)
T4 sequence (P17535 whole entry): T3 sequence (P17535 whole entry)

Row | SMILES | pIC50 [1] | inhibition [2] | inhibition [3] | pIC50 [4] | IC50 [1] | IC50 [5]
1 | COc1cc(OC)c2c(C3CCNCC3)nc3c(OC)cccc3c2c1 | 4.24 | Dose-dependent effect | Dose-dependent effect | 4.25 | – | –
2 | COc1cccc2c1N(C(C)=O)C(C(=O)O)C1CC=CC21 (configuration not stated) | < 4.00 | – | – | < 4.00 | – | –
3 | CNC(=O)C1Nc2c(OC)cccc2C2C=CCC12 (configuration not stated) | < 4.00 | – | – | < 4.00 | – | –
4 | CCOC(=O)C1Nc2c(OC)cccc2C2C=CCC12 (configuration not stated) | < 4.00 | – | – | < 4.00 | – | –
5 | COc1cccc2c1NC(C(=O)O)C1CCCC21 (configuration not stated) | < 4.00 | – | – | < 4.00 | – | –
6 | Cc1cccc2c3c(c(C(=O)O)nc12)CCC3 | < 4.00 | – | – | < 4.00 | – | –
7 | COc1cccc2c1NC(C(=O)O)C1CC=CC21 (configuration not stated) | 4.54 | – | – | 4.88 | – | –
8 | Cc1cccc2c1NC(C(=O)O)C1CC=CC21 (configuration not stated) | – | – | – | – | Not Active | Not Active
9 | COc1cc(OC)c2c(C(=O)O)nc3c(OC)cccc3c2c1 | < 4.00 | – | – | < 4.00 | – | –
10 | COc1cccc2c1NC(C(=O)Nc1ccccc1)C1CC=CC21 (configuration not stated) | < 4.00 | – | – | < 4.00 | – | –

More lines, now with the values ahead:

Row | pIC50 [1] | inhibition [2] | inhibition [3] | pIC50 [4] | IC50 [1] | IC50 [5] | SMILES
11 | – | – | – | – | Not Active | Not Active | CCc1nc2c(OC)cccc2c2cc(OC)cc(OC)c12
12 | < 4.00 | – | – | < 4.00 | – | – | COc1cc(OC)c2c(C3CCN(C(C)=O)CC3)nc3c(OC)cccc3c2c1
13 | < 4.00 | – | – | < 4.00 | – | – | COc1cc(OC)c2c(C3CCN(C(=O)OC(C)(C)C)CC3)nc3c(OC)cccc3c2c1
14 | < 4.00 | – | – | < 4.00 | – | – | COc1cccc2c1NC(CO)C1CC=CC21 (configuration not stated)
15 | < 4.00 | – | – | < 4.00 | – | – | CCOC(=O)c1nc2c(C)cccc2c2c1CCC2

Reference: ChEMBL document CHEMBL4622938, “Discovery of phenanthridine analogues as novel chemical probes disrupting the binding of DNA to ΔFosB homodimers and ΔFosB/JunD heterodimers” (Bioorg Med Chem Lett, 2020)
